The source of these data is ChEMBL document CHEMBL3045797, “Isolation and identification of novel macrocyclic lactones from Streptomyces avermitilis NEAU1069 with acaricidal and nematocidal activity” (2010).

Format in all cases: functional
For experiment [1], the system named is Caenorhabditis elegans. Nature of the experiment: Nematocidal activity against Caenorhabditis elegans assessed as immobilized rate at 2 ug/mL at 25 degC for 15 hr (reference value: 5.3 to 6.8%).
In experiment [2] the test system is Caenorhabditis elegans. Description: Nematocidal activity against Caenorhabditis elegans assessed as immobilized rate at 100 ug/mL at 25 degC for 15 hr (reference value: 5.3 to 6.8%). The method, boiled down: (§1)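 Compounds were prepared as 0.1% MeOH solutions and diluted 10-fold in water to give 100 μg/mL test solutions. Immobilized and total C. elegans were counted under a stereomicroscope. Result is % immobilized of all nematodes tested.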

Experiment [3] deals with Tetranychus urticae. Nature of the experiment: Acaricidal activity against adult Tetranychus urticae (two-spotted spider mite) in leaves of cowpea plant assessed as number of unhatched eggs at 10 ug/mL at 25 degC measured after 10 days (reference value: 0%).
In experiment [4] the test system is Tetranychus urticae. Nature of the experiment: Acaricidal activity against adult Tetranychus urticae (two-spotted spider mite) in leaves of cowpea plant assessed as mortality at 2 ug/mL at 25 degC measured after 3 days (reference value: 0%). To be noted: 72 h.
Experiment [5] concerns Tetranychus urticae. Nature of the experiment: Acaricidal activity against adult Tetranychus urticae (two-spotted spider mite) in leaves of cowpea plant assessed as number of unhatched eggs at 50 ug/mL at 25 degC measured after 10 days (reference value: 0%).
For experiment [6], the system named is Tetranychus urticae. Nature of the experiment: Acaricidal activity against adult Tetranychus urticae (two-spotted spider mite) in leaves of cowpea plant assessed as number of unhatched eggs at 2 ug/mL at 25 degC measured after 10 days (reference value: 0%).
Experiment [7] deals with Caenorhabditis elegans. Description: Nematocidal activity against Caenorhabditis elegans assessed as immobilized rate at 10 ug/mL at 25 degC for 15 hr (reference value: 5.3 to 6.8%). The method, boiled down: as §1
Experiment [8] concerns Tetranychus urticae. Description: Acaricidal activity against adult Tetranychus urticae (two-spotted spider mite) in leaves of cowpea plant assessed as mortality at 100 ug/mL at 25 degC measured after 3 days (reference value: 0%). To be noted: 72 h.
The test system of experiment [9] is Tetranychus urticae. Nature of the experiment: Acaricidal activity against adult Tetranychus urticae (two-spotted spider mite) in leaves of cowpea plant assessed as number of unhatched eggs at 30 ug/mL at 25 degC measured after 10 days (reference value: 0%).
For experiment [10], the system named is Tetranychus urticae. Description: Acaricidal activity against adult Tetranychus urticae (two-spotted spider mite) in leaves of cowpea plant assessed as number of unhatched eggs at 100 ug/mL at 25 degC measured after 10 days (reference value: 0%).
In experiment [11] the test system is Tetranychus urticae. Description: Acaricidal activity against adult Tetranychus urticae (two-spotted spider mite) in leaves of cowpea plant assessed as mortality at 30 ug/mL at 25 degC measured after 3 days (reference value: 0%). To be noted: 72 h.
For experiment [12], the system named is Caenorhabditis elegans. Nature of the experiment: Nematocidal activity against Caenorhabditis elegans assessed as immobilized rate at 30 ug/mL at 25 degC for 15 hr (reference value: 5.3 to 6.8%).
Experiment [13] has as its system Tetranychus urticae. Description: Acaricidal activity against adult Tetranychus urticae (two-spotted spider mite) in leaves of cowpea plant assessed as mortality at 10 ug/mL at 25 degC measured after 3 days (reference value: 0%). The note with it: 72 h.
Experiment [14] has as its system Tetranychus urticae. Description: Acaricidal activity against adult Tetranychus urticae (two-spotted spider mite) in leaves of cowpea plant assessed as mortality at 50 ug/mL at 25 degC measured after 3 days (reference value: 0%). The note with it: 72 h.
Experiment [15] deals with Caenorhabditis elegans. Description: Nematocidal activity against Caenorhabditis elegans assessed as immobilized rate at 50 ug/mL at 25 degC for 15 hr (reference value: 5.3 to 6.8%). The method, boiled down:
as §1

Take `C/C1=C\C[C@@H]2C[C@@H](C[C@]3(C[C@@H](O)[C@H](C)[C@@H](C4CCCCC4)O3)O2)OC(=O)c2cc(C)c(O)cc2/C=C/C=C/[C@H](C)[C@@H]1O`: the Activity in [1] is listed as 43.7%; in experiment [2] it was 100%; in experiment [3], 13.9%; in experiment [5], 43.7%; in [6] it was 0%; in experiment [7] it was 92.7%. Moreover, the Activity came to 23.5% in experiment [9], 59.8% in experiment [10], 100% in experiment [12] and 100% in [15]. The mortality (as a rule, the percentage killed) at 2 µg/mL in experiment [4] turned out to be 43.9%. In addition, the mortality at 100 µg/mL in [8] stood at 100%. Also, the mortality at 30 µg/mL in experiment [11] stood at 96.4%. Further, the mortality at 10 µg/mL in experiment [13] worked out at 75.6%. Besides, the mortality at 50 µg/mL in experiment [14] amounted to 100%.

Consider `C/C1=C\C[C@@H]2C[C@@H](C[C@]3(C=C[C@H](C)[C@@H](C4CCCCC4)O3)O2)OC(=O)c2cc(C)c(O)cc2/C=C/C=C/[C@H](C)[C@@H]1O`, for which the Activity is listed as 13.5% in experiment [1]; 100% in experiment [2]; 12.1% in experiment [3]; 37.6% in experiment [5]; 0% in [6]; 49.2% in experiment [7]. Besides, the Activity is listed as 19.8% in experiment [9], 56.7% in experiment [10], 81.4% in [12] and 100% in experiment [15]. In addition, the mortality at 2 µg/mL in experiment [4] worked out at 45.2%. Also, in [8], the mortality at 100 µg/mL was 100%. Also, the mortality at 30 µg/mL in experiment [11] was 92.5%. For the same compound, in [13], the mortality at 10 µg/mL came out at 77.1%. Besides, in [14], the mortality at 50 µg/mL is 100%.

`CO[C@H]1C[C@H](O[C@H]2[C@H](C)O[C@@H](O[C@@H]3/C(C)=C/C[C@@H]4C[C@@H](C[C@]5(C=C[C@H](C)[C@@H](C6CCCCC6)O5)O4)OC(=O)[C@@H]4C=C(C)[C@@H](O)[C@H]5OC/C(=C\C=C\[C@@H]3C)[C@]54O)C[C@@H]2OC)O[C@@H](C)[C@@H]1O` [DORAMECTIN]: the Activity stood at 45.3% in experiment [1]; 100% in experiment [2]; 0% in experiment [3]; 21.5% in [5]; 0% in [6]; 86.5% in experiment [7]. The Activity in experiment [9] is recorded as 8.9%; in experiment [10], 47.4%; in experiment [12], 100%; in experiment [15] it was 100%. Moreover, the mortality at 2 µg/mL in experiment [4] was 26.8%. The mortality at 100 µg/mL in [8] worked out at 100%. Besides, the mortality at 30 µg/mL in experiment [11] turned out to be 86.5%. In [13], the mortality at 10 µg/mL stood at 62.9%. For the same compound, in experiment [14], the mortality at 50 µg/mL came out at 100%.
